Results published in ChEMBL document CHEMBL3244289, “Synthesis and antibacterial activity of 2'-substituted chelocardin analogues” (1979).
Active and inactive are the calls of the source. No cut-off for these calls is given here.

How the values were obtained:
Proteus mirabilis [1] = test: Antibacterial activity against Proteus mirabilis infected in po dosed mouse assessed as protection against bacterial infection; format: functional
Outline: (§1)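 Mice were challenged intraperitoneally with Proteus mirabilis, and compound was given by the line's route (oral or subcutaneous). The CD50 is the total dose in mg/kg that protects 50% of challenged mice.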

Escherichia coli = test: Antibacterial activity against Escherichia coli Juhl by two-fold agar dilution method; format: functional
Outline: (§2)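 MIC determined by twofold serial dilution in brain-heart infusion agar. Values are reported in µg/mL.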

Pasteurella multocida = test: Antibacterial activity against Pasteurella multocida 10544 by two-fold agar dilution method; format: functional; outline: as §2
Staphylococcus aureus [2] = test: Antibacterial activity against Staphylococcus aureus Smith by two-fold agar dilution method; format: functional; outline: as §2
Proteus mirabilis [3] = test: Antibacterial activity against Proteus mirabilis infected in sc dosed mouse assessed as protection against bacterial infection; format: functional; outline: as §1
Streptococcus pyogenes = test: Antibacterial activity against Streptococcus pyogenes C-203 by two-fold agar dilution method; format: functional; outline: as §2
Enterococcus = test: Antibacterial activity against Enterococcus 89 by two-fold agar dilution method; format: functional; outline: as §2
Klebsiella pneumoniae = test: Antibacterial activity against Klebsiella pneumoniae 8045 by two-fold agar dilution method; format: functional; outline: as §2
Pseudomonas aeruginosa = test: Antibacterial activity against Pseudomonas aeruginosa by two-fold agar dilution method; format: functional, organism-based; outline: as §2
Staphylococcus aureus [4] = test: Antibacterial activity against Staphylococcus aureus 45 by two-fold agar dilution method; format: functional; outline: as §2
Proteus mirabilis [5] = test: Antibacterial activity against Proteus mirabilis by two-fold agar dilution method; format: functional; outline: as §2
Proteus vulgaris = test: Antibacterial activity against Proteus vulgaris by two-fold agar dilution method; format: functional; outline: as §2
Salmonella typhi = test: Antibacterial activity against Salmonella typhi by two-fold agar dilution method; format: functional, Salmonella enterica subsp. enterica serovar Typhi; conditions: Salmonella enterica
Outline: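 MIC in µg/mL by twofold serial agar dilution on brain-heart infusion agar.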

Structure (SMILES): CC(=O)C1=C(O)[C@H](N)[C@@H]2Cc3c(c(O)c4c(O)c(C)ccc4c3C)C(=O)[C@]2(O)C1=O.Cl [CETOCYCLINE HYDROCHLORIDE]
- CD50 (Proteus mirabilis [1]): 200 mg/kg
- MIC (Escherichia coli): 6.2 µg/mL
- MIC (Pasteurella multocida): 0.39 µg/mL
- MIC (Staphylococcus aureus [2]): 3.1 µg/mL
- CD50 (Proteus mirabilis [3]): 12.5 mg/kg
- MIC (Streptococcus pyogenes): 3.1 µg/mL
- MIC (Enterococcus): 6.2 µg/mL
- MIC (Klebsiella pneumoniae): 3.1 µg/mL
- Activity (Pseudomonas aeruginosa): inactive
- MIC (Staphylococcus aureus [4]): 6.2 µg/mL
- MIC (Proteus mirabilis [5]): 1.56 µg/mL
- MIC (Proteus vulgaris): 1.56 µg/mL
- MIC (Salmonella typhi): 1.5 µg/mL

Structure (SMILES): CC(=O)NS(=O)(=O)c1ccc(/N=C(\C)C2=C(O)[C@H](N)[C@@H]3Cc4c(c(O)c5c(O)c(C)ccc5c4C)C(=O)[C@]3(O)C2=O)cc1.Cl
- CD50 (Proteus mirabilis [1]): 100 mg/kg
- MIC (Escherichia coli): 6.2 µg/mL
- MIC (Pasteurella multocida): 0.78 µg/mL
- MIC (Staphylococcus aureus [2]): 3.1 µg/mL
- CD50 (Proteus mirabilis [3]): 6.25 mg/kg
- MIC (Streptococcus pyogenes): 3.1 µg/mL
- MIC (Enterococcus): 12.5 µg/mL
- MIC (Klebsiella pneumoniae): 1.56 µg/mL
- Activity (Pseudomonas aeruginosa): inactive
- MIC (Staphylococcus aureus [4]): 6.2 µg/mL
- MIC (Proteus mirabilis [5]): 6.2 µg/mL
- MIC (Proteus vulgaris): 3.1 µg/mL
- MIC (Salmonella typhi): 1.5 µg/mL

Structure (SMILES): C/C(=N\N1CCN(C)CC1)C1=C(O)[C@H](N)[C@@H]2Cc3c(c(O)c4c(O)c(C)ccc4c3C)C(=O)[C@]2(O)C1=O.Cl
- CD50 (Proteus mirabilis [1]): 25 mg/kg
- MIC (Escherichia coli): 6.2 µg/mL
- MIC (Pasteurella multocida): 0.78 µg/mL
- MIC (Staphylococcus aureus [2]): 6.2 µg/mL
- CD50 (Proteus mirabilis [3]): 12.5 mg/kg
- MIC (Streptococcus pyogenes): 3.1 µg/mL
- MIC (Enterococcus): 12.5 µg/mL
- MIC (Klebsiella pneumoniae): 3.1 µg/mL
- Activity (Pseudomonas aeruginosa): inactive
- MIC (Staphylococcus aureus [4]): 6.2 µg/mL
- MIC (Proteus mirabilis [5]): 6.2 µg/mL
- MIC (Proteus vulgaris): 6.2 µg/mL
- MIC (Salmonella typhi): 3.1 µg/mL

Structure (SMILES): C/C(=N\N1CCN(CCO)CC1)C1=C(O)[C@H](N)[C@@H]2Cc3c(c(O)c4c(O)c(C)ccc4c3C)C(=O)[C@]2(O)C1=O.Cl
- CD50 (Proteus mirabilis [1]): 100 mg/kg
- MIC (Escherichia coli): 6.2 µg/mL
- MIC (Pasteurella multocida): 0.39 µg/mL
- MIC (Staphylococcus aureus [2]): 6.2 µg/mL
- CD50 (Proteus mirabilis [3]): 25 mg/kg
- MIC (Streptococcus pyogenes): 3.1 µg/mL
- MIC (Enterococcus): 6.2 µg/mL
- MIC (Klebsiella pneumoniae): 1.56 µg/mL
- Activity (Pseudomonas aeruginosa): inactive
- MIC (Staphylococcus aureus [4]): 12.5 µg/mL
- MIC (Proteus mirabilis [5]): 3.1 µg/mL
- MIC (Proteus vulgaris): 3.1 µg/mL
- MIC (Salmonella typhi): 1.56 µg/mL

Structure (SMILES): C/C(=N\NC(=N)N)C1=C(O)[C@H](N)[C@@H]2Cc3c(c(O)c4c(O)c(C)ccc4c3C)C(=O)[C@]2(O)C1=O.Cl
- CD50 (Proteus mirabilis [1]): 100 mg/kg
- MIC (Escherichia coli): 25 µg/mL
- MIC (Pasteurella multocida): 3.1 µg/mL
- MIC (Staphylococcus aureus [2]): 50 µg/mL
- CD50 (Proteus mirabilis [3]): 12.5 mg/kg
- MIC (Streptococcus pyogenes): 25 µg/mL
- MIC (Enterococcus): 50 µg/mL
- MIC (Klebsiella pneumoniae): 12.5 µg/mL
- Activity (Pseudomonas aeruginosa): inactive
- MIC (Staphylococcus aureus [4]): 50 µg/mL
- MIC (Proteus mirabilis [5]): 12.5 µg/mL
- MIC (Proteus vulgaris): 12.5 µg/mL
- MIC (Salmonella typhi): 25 µg/mL

Structure (SMILES): CC(=O)N/N=C(\C)C1=C(O)[C@H](N)[C@@H]2Cc3c(c(O)c4c(O)c(C)ccc4c3C)C(=O)[C@]2(O)C1=O.Cl
- CD50 (Proteus mirabilis [1]): 50 mg/kg
- MIC (Escherichia coli): 12.5 µg/mL
- MIC (Pasteurella multocida): 0.78 µg/mL
- MIC (Staphylococcus aureus [2]): 12.5 µg/mL
- CD50 (Proteus mirabilis [3]): 25 mg/kg
- MIC (Streptococcus pyogenes): 6.2 µg/mL
- MIC (Enterococcus): 12.5 µg/mL
- MIC (Klebsiella pneumoniae): 6.2 µg/mL
- Activity (Pseudomonas aeruginosa): inactive
- MIC (Staphylococcus aureus [4]): 12.5 µg/mL
- MIC (Proteus mirabilis [5]): 6.2 µg/mL
- MIC (Proteus vulgaris): 6.2 µg/mL
- MIC (Salmonella typhi): 6.2 µg/mL

Structure (SMILES): C/C(=N\c1ccc(S(N)(=O)=O)cc1)C1=C(O)[C@H](N)[C@@H]2Cc3c(c(O)c4c(O)c(C)ccc4c3C)C(=O)[C@]2(O)C1=O.Cl
- CD50 (Proteus mirabilis [1]): <25 mg/kg
- MIC (Escherichia coli): 6.2 µg/mL
- MIC (Pasteurella multocida): 0.2 µg/mL
- MIC (Staphylococcus aureus [2]): 3.1 µg/mL
- CD50 (Proteus mirabilis [3]): 6.25 mg/kg
- MIC (Streptococcus pyogenes): 3.1 µg/mL
- MIC (Enterococcus): 6.2 µg/mL
- MIC (Klebsiella pneumoniae): 1.56 µg/mL
- Activity (Pseudomonas aeruginosa): inactive
- MIC (Staphylococcus aureus [4]): 6.2 µg/mL
- MIC (Proteus mirabilis [5]): 3.1 µg/mL
- MIC (Proteus vulgaris): 1.56 µg/mL
- MIC (Salmonella typhi): 0.7 µg/mL

Structure (SMILES): C/C(=N\NC(=O)c1ccc(O)cc1)C1=C(O)[C@H](N)[C@@H]2Cc3c(c(O)c4c(O)c(C)ccc4c3C)C(=O)[C@]2(O)C1=O.Cl (stereo in doubt)
- MIC (Escherichia coli): 50 µg/mL
- MIC (Pasteurella multocida): 3.1 µg/mL
- MIC (Staphylococcus aureus [2]): 50 µg/mL
- MIC (Streptococcus pyogenes): 50 µg/mL
- MIC (Enterococcus): 100 µg/mL
- MIC (Klebsiella pneumoniae): 25 µg/mL
- Activity (Pseudomonas aeruginosa): inactive
- MIC (Staphylococcus aureus [4]): 50 µg/mL
- MIC (Proteus mirabilis [5]): 12.5 µg/mL
- MIC (Proteus vulgaris): 12.5 µg/mL
- MIC (Salmonella typhi): 25 µg/mL

Structure (SMILES): C/C(=N\c1ccc(C(=O)O)cc1)C1=C(O)[C@H](N)[C@@H]2Cc3c(c(O)c4c(O)c(C)ccc4c3C)C(=O)[C@]2(O)C1=O.Cl
- MIC (Escherichia coli): 6.2 µg/mL
- MIC (Pasteurella multocida): 0.39 µg/mL
- MIC (Staphylococcus aureus [2]): 3.1 µg/mL
- MIC (Streptococcus pyogenes): 3.1 µg/mL
- MIC (Enterococcus): 6.2 µg/mL
- MIC (Klebsiella pneumoniae): 1.56 µg/mL
- Activity (Pseudomonas aeruginosa): inactive
- MIC (Staphylococcus aureus [4]): 6.2 µg/mL
- MIC (Proteus mirabilis [5]): 3.1 µg/mL
- MIC (Proteus vulgaris): 1.56 µg/mL
- MIC (Salmonella typhi): 1.5 µg/mL

Structure (SMILES): C/C(=N\NC(=O)c1cccnc1)C1=C(O)[C@H](N)[C@@H]2Cc3c(c(O)c4c(O)c(C)ccc4c3C)C(=O)[C@]2(O)C1=O.Cl
- MIC (Escherichia coli): 100 µg/mL
- MIC (Pasteurella multocida): 12.5 µg/mL
- MIC (Staphylococcus aureus [2]): > 100 µg/mL
- MIC (Streptococcus pyogenes): 100 µg/mL
- MIC (Enterococcus): > 100 µg/mL
- MIC (Klebsiella pneumoniae): 100 µg/mL
- Activity (Pseudomonas aeruginosa): inactive
- MIC (Staphylococcus aureus [4]): > 100 µg/mL
- MIC (Proteus mirabilis [5]): > 100 µg/mL
- MIC (Proteus vulgaris): > 100 µg/mL
- MIC (Salmonella typhi): 100 µg/mL

Structure (SMILES): CNC(=O)N/N=C(\C)C1=C(O)[C@H](N)[C@@H]2Cc3c(c(O)c4c(O)c(C)ccc4c3C)C(=O)[C@]2(O)C1=O.Cl
- MIC (Escherichia coli): 50 µg/mL
- MIC (Pasteurella multocida): 3.1 µg/mL
- MIC (Staphylococcus aureus [2]): 25 µg/mL
- MIC (Streptococcus pyogenes): 25 µg/mL
- MIC (Enterococcus): 50 µg/mL
- MIC (Klebsiella pneumoniae): 12.5 µg/mL
- Activity (Pseudomonas aeruginosa): inactive
- MIC (Staphylococcus aureus [4]): 50 µg/mL
- MIC (Proteus mirabilis [5]): 50 µg/mL
- MIC (Proteus vulgaris): 25 µg/mL
- MIC (Salmonella typhi): 25 µg/mL

Structure (SMILES): C/C(=N\N1CCOCC1)C1=C(O)[C@H](N)[C@@H]2Cc3c(c(O)c4c(O)c(C)ccc4c3C)C(=O)[C@]2(O)C1=O.Cl
- MIC (Escherichia coli): 25 µg/mL
- MIC (Pasteurella multocida): 0.78 µg/mL
- MIC (Staphylococcus aureus [2]): 12.5 µg/mL
- MIC (Streptococcus pyogenes): 12.5 µg/mL
- MIC (Enterococcus): 12.5 µg/mL
- MIC (Klebsiella pneumoniae): 6.2 µg/mL
- Activity (Pseudomonas aeruginosa): inactive
- MIC (Staphylococcus aureus [4]): 12.5 µg/mL
- MIC (Proteus mirabilis [5]): 12.5 µg/mL
- MIC (Proteus vulgaris): 6.2 µg/mL
- MIC (Salmonella typhi): 3.1 µg/mL

Structure (SMILES): CCCNC(=O)N/N=C(\C)C1=C(O)[C@H](N)[C@@H]2Cc3c(c(O)c4c(O)c(C)ccc4c3C)C(=O)[C@]2(O)C1=O.Cl
- MIC (Escherichia coli): 25 µg/mL
- MIC (Pasteurella multocida): 0.78 µg/mL
- MIC (Staphylococcus aureus [2]): 25 µg/mL
- MIC (Streptococcus pyogenes): 12.5 µg/mL
- MIC (Enterococcus): 50 µg/mL
- MIC (Klebsiella pneumoniae): 6.2 µg/mL
- Activity (Pseudomonas aeruginosa): inactive
- MIC (Staphylococcus aureus [4]): 25 µg/mL
- MIC (Proteus mirabilis [5]): 6.2 µg/mL
- MIC (Proteus vulgaris): 6.2 µg/mL
- MIC (Salmonella typhi): 6.2 µg/mL

Structure (SMILES): C/C(=N\NC(=O)c1ccc(N)cc1)C1=C(O)[C@H](N)[C@@H]2Cc3c(c(O)c4c(O)c(C)ccc4c3C)C(=O)[C@]2(O)C1=O.Cl (stereo in doubt)
- MIC (Escherichia coli): 50 µg/mL
- MIC (Pasteurella multocida): 1.56 µg/mL
- MIC (Staphylococcus aureus [2]): 50 µg/mL
- MIC (Streptococcus pyogenes): 25 µg/mL
- MIC (Enterococcus): 50 µg/mL
- MIC (Klebsiella pneumoniae): 12.5 µg/mL
- Activity (Pseudomonas aeruginosa): inactive
- MIC (Staphylococcus aureus [4]): 50 µg/mL
- MIC (Proteus mirabilis [5]): 12.5 µg/mL
- MIC (Proteus vulgaris): 12.5 µg/mL
- MIC (Salmonella typhi): 12.5 µg/mL
